ChEMBL document CHEMBL1833877, “Antinociceptive properties of bergenin” (J Nat Prod, 2011)
The source made the active and inactive calls. The rule behind the calls is not given here.

Legend:
Format in all cases: functional, organism-based
[1] = test system: Mus musculus; assay: Antinociceptive activity in mouse assessed as inhibition of acetic acid-induced abdominal constrictions at 10 mg/kg, ip administered 40 mins before acetic acid challenge measured for 30 mins; design: dose 10 mg/kg; conditions: Abdomen
In short: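 Dosing was ip in 2% DMSO/saline 40 min before ip acetic acid (0.8% v/v, 10 mL/kg). Writhes (abdominal contraction with hind-limb stretching) were counted over 0–30 min. n = 6 mice/group, means ± SEM, ANOVA with Tukey.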

[2] = test system: Mus musculus; assay: Antinociceptive activity against formalin-induced pain in mouse assessed as paw licking during early phase (0 to 10 mins) at 10 mg/kg, ip administered 40 mins before formalin challenge; design: dose 10 mg/kg
In short: (§1)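 Mice were acclimated 30 min in an observation chamber, then given 20 μL of 2.5% formalin sc into the dorsal hind paw. Dosing was ip (2% DMSO/saline vehicle) 40 min beforehand. Time spent licking the injected paw was scored over 0–10 min and 10–60 min. n = 6/group, means ± SEM, ANOVA with Tukey.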

[3] = test system: Mus musculus; assay: Antinociceptive activity against formalin-induced pain in mouse assessed as paw licking during late phase (10 to 60 mins) at 10 mg/kg, ip administered 40 mins before formalin challenge; design: dose 10 mg/kg; in short: as §1
[4] = test system: Mus musculus; assay: Antinociceptive activity against Freund's complete adjuvant-induced paw inflammation in mouse assessed as reduction in paw edema at 2 mg/kg, ip administered 40 mins before CFA challenge measured after 6 hrs; design: dose 2 mg/kg
In short: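 CFA (20 μL, 1 mg/mL heat-killed M. tuberculosis) was injected sc into the right hind plantar surface. Treatment was ip in 2% DMSO/saline 40 min before. Paw volume was read by plethysmometer before and after CFA, and edema taken as the volume difference (mm3/paw). n = 6 mice/group, means ± SEM, two-way ANOVA with Bonferroni.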

[5] = test system: Mus musculus; assay: Inhibition of IL1-beta production in Freund's complete adjuvant-induced mouse at 2 mg/kg, ip administered 40 mins before CFA challenge measured after 2 hrs by ELISA; design: dose 2 mg/kg
In short: (§2)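 CFA was given intraplantar, with ip dosing (2% DMSO/saline vehicle) 40 min earlier. At 2 h, paw skin was taken under terminal halothane anesthesia. Tissue was extracted (100 mg/mL PBS with 0.4 M NaCl, 0.05% Tween 20 and protease inhibitors) and centrifuged at 3000g for 10 min. Supernatant was assayed by mouse ELISA, in pg/mL. n = 6/group.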

[6] = test system: Mus musculus; assay: Inhibition of TNF-alpha production in Freund's complete adjuvant-induced mouse at 2 mg/kg, ip administered 40 mins before CFA challenge measured after 2 hrs by ELISA; design: dose 2 mg/kg; in short: as §2

SMILES	Activity [1]	Activity [2]	Activity [3]	Activity [4]	inhibition [5]	inhibition [6]
COc1ccc2c(c1)c(CC(=O)O)c(C)n2C(=O)c1ccc(Cl)cc1	Active	Active	Active			
C[C@@H]1C[C@H]2[C@@H]3CCC4=CC(=O)C=C[C@]4(C)[C@@]3(F)[C@@H](O)C[C@]2(C)[C@@]1(O)C(=O)CO				inactive	Active	Active
